Measured values pooled from the literature.
HTR2B: 5-hydroxytryptamine receptor 2B (HTR2B, Homo sapiens, UniProt P41595)
HTR2C: 5-hydroxytryptamine receptor 2C (HTR2C, Homo sapiens, UniProt P28335)
HLA class I histocompatibility antigen, B alpha chain: HLA class I histocompatibility antigen, B alpha chain (Homo sapiens, UniProt P01889)

With `COc1cc(C(F)(F)F)c(OC)cc1C1CCCNC1` (stereo not drawn) the EC50 was 0.12 µM (HTR2B; G protein activation; agonist; BRET).
`c1cncc([C@@H]2CCCN2)c1` has a Ki of 1.3 µM (Neuronal acetylcholine receptor; alpha3/beta4 (Rattus norvegicus, UniProt P04757+P12392); cell-free assay; radioligand).
For `O=C(O)CC(O)(CC(=O)O)C(=O)O`, the Ki was 4100 µM (Tyrosine-protein phosphatase non-receptor type 5 (PTPN5, Homo sapiens, UniProt P54829); enzyme activity; inhibitor).
The Ki of `COc1cc2c3c(c1OC)-c1c(cccc1OC)CC3N(C)CC2` (racemic) is reported as 0.596 µM (HTR2B; ligand displacement; radioligand).
`O=[N+]([O-])c1ccc(O)c([N+](=O)[O-])c1` has a Kd of > 50 µM (Casein kinase I isoform delta (CSNK1D, Homo sapiens, UniProt P48730); binding; SPR).
With `COc1cc(CCNC2CCCc3cccc(O)c32)c(OC)cc1C#N` (stereo not drawn) the EC50 was 5.9 µM (HTR2C; G protein activation; agonist; BRET).
`CC[C@H](C)[C@H](NC(=O)[C@@H]1CCCN1C(=O)[C@H](Cc1c[nH]cn1)NC(=O)[C@H](CCCCN)NC(=O)[C@H](Cc1ccccc1)NC(=O)[C@H](CC(C)C)NC(=O)[C@@H](N)CCCCN)C(=O)N[C@@H](CCC(N)=O)C(=O)N[C@@H](CC(C)C)C(=O)O` has an IC50 of 7.48 µM (HLA class I histocompatibility antigen, B alpha chain; cell-free assay).
For `COc1cc2c(cc1OC)CN(CCc1ccc(NC(=O)c3cccc4c(=O)c5cccc(OC)c5[nH]c34)cc1)CC2`, the Ki was 0.094 µM (HTR2C; cell-free assay).
`CC[C@H](C)[C@H](NC(=O)[C@@H](NC(=O)[C@H](CCCCN)NC(=O)[C@H](Cc1c[nH]cn1)NC(=O)[C@H](Cc1ccc(O)cc1)NC(=O)[C@H](CCSC)NC(=O)[C@@H](N)CCCNC(=N)N)C(C)C)C(=O)N[C@H](C(=O)N[C@@H](Cc1ccccc1)C(=O)O)[C@@H](C)O` gave an IC50 of 1.75 µM (HLA class I histocompatibility antigen, B alpha chain; cell-free assay).
`COc1cc2c3c(c1OC)-c1c(OC)ccc(Cl)c1CC3N(C)CC2` (racemic) gave a Ki of 0.792 µM (HTR2C; cell-free assay; radioligand).
For `CC(C)C[C@H](NC(=O)[C@H](CCC(N)=O)NC(=O)[C@H](CCCNC(=N)N)NC(=O)[C@H](CO)NC(=O)[C@H](Cc1ccc(O)cc1)NC(=O)[C@H](CC(C)C)NC(=O)[C@@H](N)CCCNC(=N)N)C(=O)N[C@@H](Cc1c[nH]cn1)C(=O)N[C@@H](Cc1ccccc1)C(=O)O`, the IC50 was 7.67 µM (HLA class I histocompatibility antigen, B alpha chain; cell-free assay).
With `CC[C@H](C)[C@H](NC(=O)[C@@H]1CCCN1C(=O)[C@H](CCC(=O)O)NC(=O)[C@H](CC(C)C)NC(=O)[C@@H](N)C(C)C)C(=O)N[C@@H](CC(C)C)C(=O)N[C@@H](Cc1c[nH]cn1)C(=O)N[C@@H](CO)C(=O)N[C@H](C(=O)O)[C@@H](C)OP(=O)(O)O` the Kd was 0.0137 µM (Serine/threonine-protein kinase PLK1, polo-box (PLK1, Homo sapiens, UniProt P53350); binding; MST; pH 8).
